For 14 compounds, logKw, logP and IC50 results are on record in ChEMBL document CHEMBL4190210, “Derivatives of the Lignan 7'-Hydroxymatairesinol with Antioxidant Properties and Enhanced Lipophilicity” (J Nat Prod, 2017).

The logP is a log measure of how a compound divides between an organic and an aqueous phase. The term IC50 denotes the concentration that inhibits the measured activity by half.

The first data set in a line: Lipophilicity, log Kw of the compound by reversed-phase UHPLC analysis. To be noted: water/acetonitrile. Format: physicochemical. In outline: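 Binary elution with water and acetonitrile, each containing 0.1% formic acid. Detection by UV at 254 nm and by negative/positive ESIMS selected ion monitoring.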
Compound `CCCCCCCCCCCCCCCCCC(=O)O[C@H](c1ccc(O)c(OC)c1)[C@H]1COC(=O)[C@@H]1Cc1ccc(O)c(OC)c1` came in with a logKw of 5.43. Still for that read-out and setting: next, `CCCCCCCC(=O)O[C@@H](c1ccc(O)c(OC)c1)[C@H]1COC(=O)[C@@H]1Cc1ccc(O)c(OC)c1`: 3.12. The same measure, in the same setting: the same measure for `CCCCCCCCCCCC(=O)O[C@H](c1ccc(O)c(OC)c1)[C@H]1COC(=O)[C@@H]1Cc1ccc(O)c(OC)c1`: 3.63; for `CCCCCCCCCCCCCCCCCC(=O)O[C@@H](c1ccc(O)c(OC)c1)[C@H]1COC(=O)[C@@H]1Cc1ccc(O)c(OC)c1`: 5.5; for `COc1cc(C[C@H]2C(=O)OC[C@@H]2[C@H](O)c2ccc(O)c(OC)c2)ccc1O` [HYDROXYMATAIRESINOL]: 1.49. The same measure, in the same setting: the same measure for `CCCCCCCCCCCC(=O)O[C@@H](c1ccc(O)c(OC)c1)[C@H]1COC(=O)[C@@H]1Cc1ccc(O)c(OC)c1`: 3.68; for `CCCCCCCC(=O)O[C@H](c1ccc(O)c(OC)c1)[C@H]1COC(=O)[C@@H]1Cc1ccc(O)c(OC)c1`: 3.06.

The nature of a further data set: Lipophilicity, log P of the compound. In kind it is physicochemical. To be noted: octanol/water.
`CCCCCCCCOC(=O)c1cc(O)c(O)c(O)c1` [OCTYL_GALLATE]: the logP amounted to 4.1.

A further data set can be described thus: Antioxidant activity assessed as DPPH radical scavenging activity at test compound/DPPH volume ratio 1:1 after 1 hr by UV-spectrophotometric method.
Conditions: not given
In kind it is functional. In outline:
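DPPH 200 µM in methanol. Antioxidant stocks were 1 mM in methanol, diluted to 2–200 µM. The reaction was started by adding 1 mL DPPH solution to 1 mL antioxidant solution (1:1). Samples were incubated 1 h, an interval chosen from a time-course study.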
(In general: The DPPH test is a chemical assay of radical scavenging.)
Turning to `O=C1O[C@H]([C@@H](O)CO)C(O)=C1O` [ASCORBIC ACID], the IC50 was determined as 20.3 µM. For the compound `Cc1cc(C(C)(C)C)c(O)c(C(C)(C)C)c1` [BUTYLATED HYDROXYTOLUENE], the half-inhibitory concentration (IC50) came out at 34 µM. On to `CCCCCCCCCCCC(=O)OC(c1ccc(O)c(OC)c1)[C@H]1COC(=O)[C@@H]1Cc1ccc(O)c(OC)c1` (stereo partly specified), for which the concentration for half-maximal inhibition (IC50) worked out at 24.5 µM. On the same count and under the same terms, next, `CCCCCCCCCCCCCCCCCC(=O)OC(c1ccc(O)c(OC)c1)[C@H]1COC(=O)[C@@H]1Cc1ccc(O)c(OC)c1` (stereo partly specified): 25.2 µM. On the same count and under the same terms, the same measure for `Cc1c(C)c2c(c(C)c1O)CC[C@@](C)(CCC[C@H](C)CCC[C@H](C)CCCC(C)C)O2` (racemic) [ALPHA-TOCOPHEROL]: 23.5 µM; for `COc1cc(C[C@H]2C(=O)OC[C@@H]2[C@H](O)c2ccc(O)c(OC)c2)ccc1O` [HYDROXYMATAIRESINOL]: 20 µM; for `CCCCCCCC(=O)OC(c1ccc(O)c(OC)c1)[C@H]1COC(=O)[C@@H]1Cc1ccc(O)c(OC)c1` (stereo partly specified): 24.1 µM.

A short description of a further data set: Antioxidant activity assessed as DPPH radical scavenging activity at test compound/DPPH volume ratio 3:1 incubated under dark condition for 30 mins by spectrophotometric method. Format: functional.
Conditions: not given
Consider `O=C1O[C@H]([C@@H](O)CO)C(O)=C1O` [ASCORBIC ACID], for which the half-inhibitory concentration (IC50) amounted to 12.6 µM.
